Source: ChEMBL document CHEMBL1151249, “Cytotoxic and antimicrobial constituents of the bark of Diospyros maritima collected in two geographical locations in Indonesia” (J Nat Prod, 2004)
In brackets after ≈: the same amount, converted by molar mass.

Legend:
Micrococcus luteus [1] = assay: Antimicrobial activity against Micrococcus luteus after 18 hrs by zone-of-inhibition assay; format: functional, organism-based
Micrococcus luteus [2] = assay: Antimicrobial activity against Micrococcus luteus assessed as 99.9 % growth inhibition after 18 hrs by zone-of-inhibition assay; format: functional
Staphylococcus aureus [3] = assay: Antimicrobial activity against Staphylococcus aureus after 18 hrs by zone-of-inhibition assay; format: functional, organism-based
Staphylococcus aureus [4] = assay: Antimicrobial activity against Staphylococcus aureus assessed as 99.9 % growth inhibition after 18 hrs by zone-of-inhibition assay; format: functional
[5] = system: Mycolicibacterium smegmatis; assay: Antimicrobial activity against Mycobacterium smegmatis after 18 hrs by zone-of-inhibition assay; format: functional, organism-based
[6] = system: Mycolicibacterium smegmatis; assay: Antimicrobial activity against Mycobacterium smegmatis assessed as 99.9 % growth inhibition after 18 hrs by zone-of-inhibition assay; format: functional
Mycobacterium avium [7] = assay: Antimicrobial activity against Mycobacterium avium after 18 hrs by zone-of-inhibition assay; format: functional, organism-based
Candida albicans [8] = assay: Antifungal activity against Candida albicans after 18 hrs by zone-of-inhibition assay; format: functional, organism-based; conditions: for IC50: Candida albicans, 18 h
Cryptococcus neoformans [9] = assay: Antifungal activity against Cryptococcus neoformans after 18 hrs by zone-of-inhibition assay; format: functional, organism-based; conditions: for IC50: Cryptococcus neoformans, 18 h
Cryptococcus neoformans [10] = assay: Antifungal activity against Cryptococcus neoformans assessed as 99.9 % growth inhibition after 18 hrs by zone-of-inhibition assay; format: functional
Saccharomyces cerevisiae [11] = assay: Antifungal activity against Saccharomyces cerevisiae after 18 hrs by zone-of-inhibition assay; format: functional, organism-based
Saccharomyces cerevisiae [12] = assay: Antifungal activity against Saccharomyces cerevisiae assessed as 99.9 % growth inhibition after 18 hrs by zone-of-inhibition assay; format: functional
Aspergillus niger [13] = assay: Antifungal activity against Aspergillus niger after 18 hrs by zone-of-inhibition assay; format: functional, organism-based
Aspergillus niger [14] = assay: Antifungal activity against Aspergillus niger assessed as 99.9 % growth inhibition after 18 hrs by zone-of-inhibition assay; format: functional
Candida albicans [15] = assay: Antimicrobial activity against Candida albicans assessed as 99.9 % growth inhibition after 18 hrs by zone-of-inhibition assay; format: functional
KB = assay: Cytotoxicity against human KB cells; format: functional, cell-based; conditions: read-out: ED50 (the source's name)
Lu1 = assay: Cytotoxicity against human Lu1 cells; format: functional; conditions: read-out: ED50 (the source's name)
LNCaP = assay: Cytotoxicity against human LNCAP cells; format: functional; conditions: read-out: ED50 (the source's name)
[16] = Cytotoxicity against human HUVEC; format: cell-based; conditions: HUVEC cells, read-out: ED50 (the source's name)
Mycobacterium avium [17] = assay: Antimicrobial activity against Mycobacterium avium assessed as 99.9 % growth inhibition after 18 hrs by zone-of-inhibition assay; format: functional
Mus musculus [18] = assay: Toxicity in human KB cell xenografted mouse assessed as body weight loss at 5 mg/kg; format: organism-based; parameters: dose 5 mg/kg; conditions: in vivo
In short: (§1)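 In vivo hollow fiber assay in mice, with KB, LNCaP or Lu1 cancer cells at intraperitoneal and subcutaneous sites. Doses ranged from 1.25 to 10 mg/kg, with six mice per dose group. Body weight and deaths were recorded alongside tumor-cell growth inhibition.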

Mus musculus [19] = assay: Toxicity in human LNCaP cell xenografted mouse assessed as body weight loss at 5 mg/kg; format: organism-based; parameters: dose 5 mg/kg; conditions: in vivo; in short: as §1
Mus musculus [20] = assay: Toxicity in human LU1 cell xenografted mouse assessed as body weight loss at 5 mg/kg; format: organism-based; parameters: dose 5 mg/kg; conditions: in vivo; in short: as §1

Row | Compound | IC50 (Micrococcus luteus [1]) | Activity (Micrococcus luteus [2]) | IC50 (Staphylococcus aureus [3]) | Activity (Staphylococcus aureus [4]) | IC50 [5] | Activity [6] | IC50 (Mycobacterium avium [7]) | Activity (Cryptococcus neoformans [10]) | IC50 (Saccharomyces cerevisiae [11]) | Activity (Saccharomyces cerevisiae [12]) | IC50 (Aspergillus niger [13]) | Activity (Aspergillus niger [14]) | Activity (Candida albicans [15]) | EC50 (KB) | EC50 (Lu1) | EC50 (LNCaP) | CC50 [16] | IC50 (Candida albicans [8]) | IC50 (Cryptococcus neoformans [9]) | other results
1 | COc1cc2c[n+](C)c3c4cc5c(cc4ccc3c2cc1OC)OCO5.[Cl-] [NITIDINE CHLORIDE] | 200 µg/mL | 5000 µg/mL | 300 µg/mL | 5000 µg/mL | 1000 µg/mL | >5000 µg/mL | 3000 µg/mL | 300 µg/mL | 300 µg/mL | 3000 µg/mL | 3000 µg/mL | >5000 µg/mL | 200 µg/mL |  |  |  |  |  |  | Activity (Candida albicans [8]): 20 µg/mL; Activity (Cryptococcus neoformans [9]): 80 µg/mL
2 | Cc1cc(O)c2c(c1)C(=O)C=CC2=O [RAMENTACEONE] | 20 µg/mL (≈ 106 µM) | 1000 µg/mL | 200 µg/mL (≈ 1060 µM) | >1000 µg/mL | 40 µg/mL (≈ 213 µM) | 600 µg/mL | 5 µg/mL (≈ 26.6 µM) | 1 µg/mL | 0.3 µg/mL (≈ 1.59 µM) | 1 µg/mL | 5 µg/mL (≈ 26.6 µM) | 300 µg/mL | 20 µg/mL | 4.1 µg/mL (≈ 21.8 µM) | 13.2 µg/mL (≈ 70.1 µM) | 3.7 µg/mL (≈ 19.7 µM) | 5.7 µg/mL (≈ 30.3 µM) | 0.3 µg/mL (≈ 1.59 µM) | 0.3 µg/mL (≈ 1.59 µM) | 
3 | C=C(C)[C@@H]1CC[C@]2(C)CC[C@]3(C)[C@H](CC[C@@H]4[C@@]5(C)CC[C@H](O)C(C)(C)[C@@H]5CC[C@]43C)[C@@H]12 [LUPEOL] | > 1000 µg/mL | >1000 µg/mL | > 1000 µg/mL | >1000 µg/mL | > 1000 µg/mL | >1000 µg/mL | > 1000 µg/mL | >1000 µg/mL | > 1000 µg/mL | >1000 µg/mL | > 1000 µg/mL | >1000 µg/mL | >1000 µg/mL | > 5 µg/mL | > 5 µg/mL | > 5 µg/mL | > 5 µg/mL | > 1000 µg/mL | > 1000 µg/mL | 
4 | COC1=CC(=O)c2cc(C)cc(O)c2C1=O | 700 µg/mL (≈ 3210 µM) | >1000 µg/mL | > 1000 µg/mL | >1000 µg/mL | > 1000 µg/mL | >1000 µg/mL | 700 µg/mL (≈ 3210 µM) | >1000 µg/mL | > 1000 µg/mL | >1000 µg/mL | > 1000 µg/mL | >1000 µg/mL | >1000 µg/mL | 2.4 µg/mL (≈ 11 µM) | 1.8 µg/mL (≈ 8.25 µM) | 4.1 µg/mL (≈ 18.8 µM) | 5.5 µg/mL (≈ 25.2 µM) | > 1000 µg/mL | > 1000 µg/mL | 
5 | Cc1cc(O)c2c(c1)[C@@H](O)CCC2=O [4S-SHINANOLONE] | > 1000 µg/mL | >1000 µg/mL | > 1000 µg/mL | >1000 µg/mL | > 1000 µg/mL | >1000 µg/mL | > 1000 µg/mL | >1000 µg/mL | > 1000 µg/mL | >1000 µg/mL | > 1000 µg/mL | >1000 µg/mL | >1000 µg/mL | > 5 µg/mL | > 5 µg/mL | > 5 µg/mL | > 5 µg/mL | > 1000 µg/mL | > 1000 µg/mL | 
6 | COC(=O)c1c(O)cc(C)cc1O | > 1000 µg/mL | >1000 µg/mL | > 1000 µg/mL | >1000 µg/mL | > 1000 µg/mL | >1000 µg/mL | > 1000 µg/mL | >1000 µg/mL | > 1000 µg/mL | >1000 µg/mL | > 1000 µg/mL | >1000 µg/mL | >1000 µg/mL | > 5 µg/mL | > 5 µg/mL | > 5 µg/mL | > 5 µg/mL | > 1000 µg/mL | > 1000 µg/mL | 
7 | CC1=CC(=O)c2c(O)cccc2C1=O [PLUMBAGIN] | 80 µg/mL (≈ 425 µM) | 600 µg/mL | 100 µg/mL (≈ 531 µM) | 600 µg/mL | 300 µg/mL (≈ 1590 µM) | >1000 µg/mL | 600 µg/mL (≈ 3190 µM) | 40 µg/mL | 10 µg/mL (≈ 53.1 µM) | 40 µg/mL | 20 µg/mL (≈ 106 µM) | 400 µg/mL | >1000 µg/mL | 0.3 µg/mL (≈ 1.59 µM) | 0.3 µg/mL (≈ 1.59 µM) | 0.4 µg/mL (≈ 2.13 µM) | 0.4 µg/mL (≈ 2.13 µM) | 9 µg/mL (≈ 47.8 µM) | 20 µg/mL (≈ 106 µM) | Activity (Mycobacterium avium [17]): >1000 µg/mL; Activity (Mus musculus [18]): Toxic; Activity (Mus musculus [19]): Toxic; Activity (Mus musculus [20]): Toxic
